Reference: ChEMBL document CHEMBL2029236, “Tubulin binding, protein-bound conformation in solution, and antimitotic cellular profiling of noscapine and its derivatives” (J Med Chem, 2012)
Calls of active or inactive are those of the source. The calls are words filed in the database; no cut-off is given here.

Assays:
Bos taurus [1] = organism: Bos taurus; experiment: Binding affinity to calf brain tubulin assessed as increase in fluorescence at 10 uM by fluorometry relative to control
Method in brief: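 Fluorescence emission spectra of 10 μM ligand with and without 10 μM tubulin in 10 mM sodium phosphate, 0.1 mM GTP, pH 7.0, 25 °C. Emission intensity (425 nm maximum) and anisotropy were compared between bound and unbound ligand.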

[2] = Antiproliferative activity against human PLC/PRF/5 cells; type: functional, cell-based
Method in brief: (§1)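 Cell viability assay in hepatocellular carcinoma cell lines; IC50 values derived from concentration–response data and reported in nM.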

SNU-398 [3] = experiment: Cell cycle arrest in human SNU398 cells assessed as accumulation at sub-G1 phase at 2 uM after 24 hrs by FACS analysis (reference value: 1.2%); type: functional
[4] = Cell cycle arrest in human PLC/PRF/5 cells assessed as accumulation at sub-G1 phase at 2 uM after 24 hrs by FACS analysis (reference value: 1.4%); type: functional, cell-based
SNU-398 [5] = experiment: Antiproliferative activity against human SNU398 cells; type: functional, cell-based; method in brief: as §1
[6] = Cell cycle arrest in human PLC/PRF/5 cells assessed as accumulation at G1 phase at 2 uM after 24 hrs by FACS analysis (reference value: 66.8%); type: functional, cell-based
SNU-398 [7] = experiment: Cell cycle arrest in human SNU398 cells assessed as accumulation at G1 phase at 2 uM after 24 hrs by FACS analysis (reference value: 55.8%); type: functional
SNU-398 [8] = experiment: Cell cycle arrest in human SNU398 cells assessed as accumulation at G2 phase at 2 uM after 24 hrs by FACS analysis (reference value: 38.2%); type: functional
[9] = Cell cycle arrest in human PLC/PRF/5 cells assessed as accumulation at G2 phase at 2 uM after 24 hrs by FACS analysis (reference value: 26.1%); type: functional, cell-based
Bos taurus [10] = organism: Bos taurus; experiment: Inhibition of calf brain tubulin assembly at 10 uM by fluorometry in presence of nocodazole
Bos taurus [11] = organism: Bos taurus; experiment: Inhibition of calf brain tubulin assembly at 10 uM by fluorometry in presence of noscapine
Bos taurus [12] = organism: Bos taurus; experiment: Inhibition of calf brain tubulin assembly at 10 uM by fluorometry in presence of pironetin
Bos taurus [13] = organism: Bos taurus; experiment: Binding affinity to calf brain tubulin assessed as binding constant by fluorometry; type: tissue-based
Method in brief: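 Fluorescence titration in 10 mM sodium phosphate, 0.1 mM GTP, pH 7.0, 25 °C. Ligand at 5 μM was titrated with tubulin up to 100 μM. Bound and free ligand were quantified from the change in ligand fluorescence. Binding constant fitted assuming a single site, 1:1 stoichiometry and 0.87 sites per dimer. Average of five experiments.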

Bos taurus [14] = organism: Bos taurus; experiment: Inhibition of calf brain tubulin assembly at 10 uM by fluorometry in presence of vinblastine
Bos taurus [15] = organism: Bos taurus; experiment: Inhibition of calf brain tubulin assembly at 10 uM by fluorometry in presence of isohomohalichondrin
Bos taurus [16] = organism: Bos taurus; experiment: Inhibition of calf brain tubulin assembly at 10 uM by fluorometry in presence of gossipol
Bos taurus [17] = organism: Bos taurus; experiment: Inhibition of calf brain tubulin assembly at 10 uM by fluorometry in presence of podophyllotoxin
Huh-7 = experiment: Antiproliferative activity against human HuH7 after 72 hrs by CellTiter Glo assay; type: functional, cell-based; conditions: Huh-7, 72 h; method in brief: as §1
HepG2 = experiment: Antiproliferative activity against human HepG2 after 72 hrs by CellTiter Glo assay; type: functional, cell-based; conditions: HepG2, 72 h; method in brief: as §1
SNU-387 = experiment: Antiproliferative activity against human SNU387 after 72 hrs by CellTiter Glo assay; type: functional, cell-based; conditions: SNU-387, 72 h; method in brief: as §1
[18] = Antiproliferative activity against human Hep3B after 72 hrs by CellTiter Glo assay; type: functional, Hep 3B2; method in brief: as §1
[19] = Antiproliferative activity against human MHCC97H after 72 hrs by CellTiter Glo assay; type: functional; method in brief: as §1
Bel-7402 = experiment: Antiproliferative activity against human Bel7402 after 72 hrs by CellTiter Glo assay; type: functional, cell-based; conditions: Bel-7402, 72 h; method in brief: as §1
SNU-423 = experiment: Antiproliferative activity against human SNU423 after 72 hrs by CellTiter Glo assay; type: functional, cell-based; conditions: SNU-423, 72 h; method in brief: as §1
SNU-398 [20] = experiment: Antiproliferative activity against human SNU398 after 72 hrs by CellTiter Glo assay; type: functional, cell-based; conditions: SNU-398, 72 h; method in brief: as §1
SNU-449 = experiment: Antiproliferative activity against human SNU449 after 72 hrs by CellTiter Glo assay; type: functional, cell-based; conditions: SNU-449, 72 h; method in brief: as §1
[21] = Antiproliferative activity against human JHH4 after 72 hrs by CellTiter Glo assay; type: functional; method in brief: as §1
[22] = Antiproliferative activity against human JHH2 after 72 hrs by CellTiter Glo assay; type: functional; method in brief: as §1
[23] = Antiproliferative activity against human JHH7 after 72 hrs by CellTiter Glo assay; type: functional; method in brief: as §1
SNU-475 = experiment: Antiproliferative activity against human SNU475 after 72 hrs by CellTiter Glo assay; type: functional, cell-based; conditions: SNU-475, 72 h; method in brief: as §1
Bos taurus [24] = organism: Bos taurus; experiment: Binding affinity to calf brain tubulin alpha/beta heterodimer assessed as increase in proton signal at […] by STD NMR analysis
Method in brief: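 STD NMR with freshly prepared tubulin α/β heterodimer. Ligand:protein molar ratio 30:1 ([…], […]). Read-out: enhancement of ligand proton signals in STD spectra versus an off-resonance reference spectrum acquired without protein irradiation.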

SMMC-7721 = experiment: Antiproliferative activity against human SMMC7721 after 72 hrs by CellTiter Glo assay; type: functional, cell-based; conditions: SMMC-7721, 72 h; method in brief: as §1
[25] = Antiproliferative activity against human PLC/PRF/5 after 72 hrs by CellTiter Glo assay; type: functional; conditions: PLC-PRF-5, 72 h; method in brief: as §1
[26] = Antiproliferative activity against human SNU182 after 72 hrs by CellTiter Glo assay; type: functional, cell-based; conditions: SNU-182, 72 h; method in brief: as §1
[27] = Cell cycle arrest in human PLC/PRF/5 cells assessed as accumulation at G1 phase after 24 hrs by FACS analysis (reference value: 66.8%); type: functional, cell-based
[28] = Cell cycle arrest in human PLC/PRF/5 cells assessed as accumulation at G2 phase after 24 hrs by FACS analysis (reference value: 26.1%); type: functional, cell-based
SNU-398 [29] = experiment: Cell cycle arrest in human SNU398 cells assessed as accumulation at G2 phase after 24 hrs by FACS analysis (reference value: 38.2%); type: functional
[30] = Cell cycle arrest in human PLC/PRF/5 cells assessed as accumulation at sub-G1 phase after 24 hrs by FACS analysis (reference value: 1.4%); type: functional, cell-based
SNU-398 [31] = experiment: Cell cycle arrest in human SNU398 cells assessed as accumulation at G1 phase after 24 hrs by FACS analysis (reference value: 55.8%); type: functional
SNU-398 [32] = experiment: Cell cycle arrest in human SNU398 cells assessed as accumulation at G2 phase at 100 nM after 24 hrs by FACS analysis (reference value: 38.2%); type: functional
SNU-398 [33] = experiment: Cell cycle arrest in human SNU398 cells assessed as accumulation at G1 phase at 100 nM after 24 hrs by FACS analysis (reference value: 55.8%); type: functional
[34] = Cell cycle arrest in human PLC/PRF/5 cells assessed as accumulation at G1 phase at 100 nM after 24 hrs by FACS analysis (reference value: 66.8%); type: functional, cell-based
[35] = Cell cycle arrest in human PLC/PRF/5 cells assessed as accumulation at G2 phase at 100 nM after 24 hrs by FACS analysis (reference value: 26.1%); type: functional, cell-based
SNU-398 [36] = experiment: Cell cycle arrest in human SNU398 cells assessed as accumulation at sub-G1 phase at 100 nM after 24 hrs by FACS analysis (reference value: 1.2%); type: functional
[37] = Cell cycle arrest in human PLC/PRF/5 cells assessed as accumulation at sub-G1 phase at 100 nM after 24 hrs by FACS analysis (reference value: 1.4%); type: functional, cell-based

SMILES: COc1ccc2c(c1O)C(=O)O[C@@H]2[C@H]1c2c(cc3c(c2OC)OCO3)CCN1C
- Activity (Bos taurus [1]): inactive
- IC50 [2]: > 2000 nM
- Activity (SNU-398 [3]): 15.2%
- Activity [4]: 8.7%
- IC50 (SNU-398 [5]): > 2000 nM
- Activity [6]: 62.8%
- Activity (SNU-398 [7]): 33.5%
- Activity (SNU-398 [8]): 47.8%
- Activity [9]: 23.3%

SMILES: COC(=O)Nc1nc2cc(C(=O)c3cccs3)ccc2[nH]1
- inhibition (Bos taurus [10]): inactive
- inhibition (Bos taurus [11]): Active
- inhibition (Bos taurus [12]): Active
- Activity (Bos taurus [13]): 4 ×10⁵ /M
- inhibition (Bos taurus [14]): Active
- inhibition (Bos taurus [15]): Active
- inhibition (Bos taurus [16]): Active
- inhibition (Bos taurus [17]): Active

SMILES: COc1ccc2c(c1OC)C(=O)O[C@@H]2[C@H]1c2c(cc3c(c2OC)OCO3)CCN1C [NOSCAPINE]
- IC50 (Huh-7): > 1000 nM
- IC50 (HepG2): > 1000 nM
- Activity (Bos taurus [1]): inactive
- IC50 [2]: > 2000 nM
- IC50 (SNU-387): > 1000 nM
- IC50 [18]: > 1000 nM
- Activity (SNU-398 [3]): 1%
- Activity [4]: 1.5%
- IC50 [19]: > 1000 nM
- IC50 (Bel-7402): > 1000 nM
- IC50 (SNU-423): > 1000 nM
- IC50 (SNU-398 [20]): > 1000 nM
- IC50 (SNU-449): > 1000 nM
- IC50 [21]: > 1000 nM
- IC50 (SNU-398 [5]): > 2000 nM
- IC50 [22]: > 1000 nM
- Activity [6]: 65.5%
- IC50 [23]: > 1000 nM
- IC50 (SNU-475): > 1000 nM
- Activity (SNU-398 [7]): 66%
- inhibition (Bos taurus [24]): Active
- IC50 (SMMC-7721): > 1000 nM
- Activity (SNU-398 [8]): 30.3%
- IC50 [25]: > 1000 nM
- Activity [9]: 27.1%
- IC50 [26]: > 1000 nM

SMILES: CC[C@]1(O)C[C@H]2CN(CCc3c([nH]c4ccccc34)[C@@](C(=O)OC)(c3cc4c(cc3OC)N(C=O)[C@H]3[C@@](O)(C(=O)OC)[C@H](OC(C)=O)[C@]5(CC)C=CCN6CC[C@]43[C@@H]65)C2)C1 [VINCRISTINE]
- IC50 (Huh-7): 20 nM
- IC50 (HepG2): > 100 nM
- IC50 [2]: 12.7 nM
- IC50 (SNU-387): 40.9 nM
- IC50 [18]: > 100 nM
- Activity [27]: 12.2%
- IC50 [19]: 21.2 nM
- IC50 (Bel-7402): 4.2 nM
- IC50 (SNU-423): 18.4 nM
- IC50 (SNU-398 [20]): < 0.13 nM
- IC50 (SNU-449): > 100 nM
- Activity [28]: 68.4%
- IC50 [21]: 7.2 nM
- IC50 (SNU-398 [5]): 46.7 nM
- IC50 [22]: > 100 nM
- Activity (SNU-398 [29]): 64.5%
- IC50 [23]: 28.2 nM
- IC50 (SNU-475): 29.3 nM
- IC50 (SMMC-7721): 6.5 nM
- Activity [30]: 11.8%
- Activity (SNU-398 [31]): 17.1%
- IC50 [25]: 22.1 nM
- IC50 [26]: 35.9 nM

SMILES: C/C(=C\c1csc(C)n1)[C@@H]1C[C@@H]2O[C@]2(C)CCC[C@H](C)[C@H](O)[C@@H](C)C(=O)C(C)(C)[C@@H](O)CC(=O)O1 [PATUPILONE]
- IC50 (Huh-7): 4.5 nM
- IC50 (HepG2): 44.7 nM
- IC50 [2]: 3.8 nM
- IC50 (SNU-387): 20 nM
- IC50 [18]: > 100 nM
- IC50 [19]: 6.7 nM
- IC50 (Bel-7402): 0.9 nM
- IC50 (SNU-423): 10.3 nM
- IC50 (SNU-398 [20]): 2.9 nM
- IC50 (SNU-449): 19.9 nM
- Activity (SNU-398 [32]): 70.1%
- Activity (SNU-398 [33]): 13.7%
- Activity [34]: 5.4%
- IC50 [21]: 1.8 nM
- IC50 (SNU-398 [5]): 5 nM
- IC50 [22]: 61.3 nM
- Activity [35]: 56.3%
- IC50 [23]: 14.8 nM
- IC50 (SNU-475): 11.6 nM
- IC50 (SMMC-7721): 2.3 nM
- Activity (SNU-398 [36]): 11.8%
- IC50 [25]: 12.7 nM
- IC50 [26]: 22.3 nM
- Activity [37]: 5.1%
